Reference: ChEMBL document CHEMBL1121364, “Nucleoside conjugates as potential antitumor agents. 3. Synthesis and antitumor activity of 1-(beta-D-arabinofuranosyl)cytosine conjugates of corticosteroids” (1980)

Assays:
L1210 [1] = test: Antitumor activity in the mice with intraperitoneal implanted L1210 lymphoid leukemia at the dose 50 mg/kg/day x 5 was determined and number of animals survived on 30 th day were reported; 0/8; format: functional, Mus musculus
Summary of the method: (§1)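 Female C3D2F1/J mice (C3H/HeJ × DBA/2J), groups of six to eight, average weight 25 g. Each mouse got 1 × 10^6 L1210 ascites cells ip, taken from DBA/2Ha donor mice bearing 3-5 day tumors. Compound was dissolved in 0.154 N NaOH and neutralized with 0.154 N HCl (final 0.9% NaCl). Dosed ip daily ×5, starting 24 h after implant. Recorded body weight change on day 8, survival range, median survival and 30-day survivors. ILS = (T/C − 1) × 100.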

L1210 [2] = test: Antitumor activity in the mice with intraperitoneal implanted L1210 lymphoid leukemia at the dose 100 mg/kg/day x 5 was determined as percentage increase in the life span as compared with control tumor bearers; format: functional; conditions: Mus musculus, L1210, ip; summary of the method: as §1
L1210 [3] = test: Antitumor activity in the mice with intraperitoneal implanted L1210 lymphoid leukemia at the dose of 25 mg/kg/day x 5 was determined as mean survival of treated group compared to untreated; 14/8.5; format: functional, Mus musculus
Summary of the method: (§2)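 C3D2F1/J female mice (C3H/HeJ female × DBA/2J male), groups of six to eight, average weight 25 g. Inoculated ip with 1 × 10^6 L1210 ascites cells taken from DBA/2Ha donor mice bearing 3-5 day old tumors. Compounds were dissolved in 0.154 N NaOH, neutralized with 0.154 N HCl (final 0.9% NaCl), and given ip daily for 5 days from 24 h post-implant. Median survival T/C; ILS = (T/C − 1) × 100; 30-day survivors counted.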

L1210 [4] = test: Antitumor activity in mice with intraperitoneal implanted L1210 lymphoid leukemia at the dose 75 mg/kg/day x 5 was determined as weight change (g/mouse) on 8th day; format: functional
Summary of the method: (§3)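 C3D2F1/J female mice (C3H/HeJ × DBA/2J), groups of six to eight, average 25 g, inoculated ip with 1 × 10^6 L1210 ascites cells taken from DBA/2Ha donor mice carrying 3-5 day tumors. Compound dissolved in 0.154 N NaOH, then neutralized with 0.154 N HCl to give 0.9% NaCl. Given ip daily for 5 consecutive days starting 24 h after implantation. Body weight change per mouse recorded on day 8.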

L1210 [5] = test: Antitumor activity in the mice with intraperitoneal implanted L1210 lymphoid leukemia at the dose 25 mg/kg/day x 5 was determined as Survival time in days; Range is 12-18 days; format: functional, Mus musculus; summary of the method: as §1
L1210 [6] = test: Antitumor activity in mice with intraperitoneal implanted L1210 lymphoid leukemia at the dose 25 mg/kg/day x 5 was determined as weight change (g/mouse) on 8th day; format: functional; summary of the method: as §3
L1210 [7] = test: Antitumor activity in the mice with intraperitoneal implanted L1210 lymphoid leukemia at the dose 50 mg/kg/day x 5 was determined as Survival time in days; Range is 14-17 days; format: functional, Mus musculus; summary of the method: as §1
L1210 [8] = test: Antitumor activity in mice with intraperitoneal implanted L1210 lymphoid leukemia at the dose 50 mg/kg/day x 5 was determined as weight change (g/mouse) on 8th day; format: functional; summary of the method: as §3
L1210 [9] = test: Antitumor activity in the mice with intraperitoneal implanted L1210 lymphoid leukemia at the dose 75 mg/kg/day x 5 was determined as Survival time in days; Range is 14-18 days; format: functional, Mus musculus; summary of the method: as §2
L1210 [10] = test: Antitumor activity in the mice with intraperitoneal implanted L1210 lymphoid leukemia at the dose 25 mg/kg/day x 5 was determined as percentage increase in the life span as compared with control tumor bearers; format: functional; conditions: Mus musculus, L1210, ip; summary of the method: as §1
L1210 [11] = test: In Vitro evaluation for the antiproliferative activity by observing the growth inhibition of L1210 lymphoid leukemia cells in culture at 72 hour; format: functional, Mus musculus
Summary of the method: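 Growth of L1210 lymphoid leukemia cells in culture measured by Trypan blue exclusion of viable cells after 72 h of drug exposure. ED50 is the concentration giving 50% growth inhibition. In some runs the compound was first preincubated in medium at 37 °C for 24 or 48 h before the assay.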

L1210 [12] = test: Antitumor activity in the mice with intraperitoneal implanted L1210 lymphoid leukemia at the dose 75 mg/kg/day x 5 was determined and number of animals survived on 30 th day were reported; 0/8; format: functional, Mus musculus; summary of the method: as §2
L1210 [13] = test: Antitumor activity in the mice with intraperitoneal implanted L1210 lymphoid leukemia at the dose 100 mg/kg/day x 5 was determined and number of animals survived on 30 th day were reported; 0/6; format: functional, Mus musculus; summary of the method: as §1
L1210 [14] = test: Antitumor activity in the mice with intraperitoneal implanted L1210 lymphoid leukemia at the dose of 75 mg/kg/day x 5 was determined as mean survival of treated group compared to untreated; 17.5/9.5; format: functional, Mus musculus
L1210 [15] = test: Antitumor activity in the mice with intraperitoneal implanted L1210 lymphoid leukemia at the dose 100 mg/kg/day x 5 was determined as Survival time in days; Range is 7-8 days; format: functional, Mus musculus; summary of the method: as §1
L1210 [16] = test: Antitumor activity in the mice with intraperitoneal implanted L1210 lymphoid leukemia at the dose of 50 mg/kg/day x 5 was determined as mean survival of treated group compared to untreated; 16/9.5; format: functional, Mus musculus; summary of the method: as §2
L1210 [17] = test: Antitumor activity in the mice with intraperitoneal implanted L1210 lymphoid leukemia at the dose 75 mg/kg/day x 5 was determined as percentage increase in the life span as compared with control tumor bearers; format: functional; conditions: Mus musculus, L1210, ip; summary of the method: as §2
L1210 [18] = test: Antitumor activity in the mice with intraperitoneal implanted L1210 lymphoid leukemia at the dose 50 mg/kg/day x 5 was determined as percentage increase in the life span as compared with control tumor bearers; format: functional; conditions: Mus musculus, L1210, ip; summary of the method: as §2
L1210 [19] = test: Antitumor activity in the mice with intraperitoneal implanted L1210 lymphoid leukemia at the dose 25 mg/kg/day x 5 was determined and number of animals survived on 30 th day were reported; 0/8; format: functional, Mus musculus; summary of the method: as §1
L1210 [20] = test: Antitumor activity in the mice with intraperitoneal implanted L1210 lymphoid leukemia at the dose of 100 mg/kg/day x 5 was determined as mean survival of treated group compared to untreated; 7/11; format: functional, Mus musculus; summary of the method: as §2

C[C@]12CCC(=O)C=C1CC[C@H]1[C@@H]3CC[C@](O)(C(=O)COP(=O)(O)OC[C@H]4O[C@@H](n5ccc(N)nc5=O)[C@@H](O)[C@@H]4O)[C@@]3(C)C[C@H](O)[C@@]12F
Survivors (L1210 [1]): 0 | ILS at 100 mg/kg/day (L1210 [2]): -36% | T/C (L1210 [3]): 14 | Weight change (L1210 [4]): 0.52 g mouse-1 | Survival time (L1210 [5]): 12 days | Weight change (L1210 [6]): -1.09 g mouse-1 | Survival time (L1210 [7]): 14 days | Weight change (L1210 [8]): 0.39 g mouse-1 | Survival time (L1210 [9]): 14 days | ILS at 25 mg/kg/day (L1210 [10]): 65% | ED 50 (L1210 [11]): 0.08 µM | Survivors (L1210 [12]): 0 | Survivors (L1210 [13]): 0 | Survival time (L1210 [14]): 17.5 days | Survival time (L1210 [15]): 7 days | T/C (L1210 [16]): 16 | ILS at 75 mg/kg/day (L1210 [17]): 84% | ILS at 50 mg/kg/day (L1210 [18]): 68% | Survivors (L1210 [19]): 0 | T/C (L1210 [20]): 7
